Assay results of several laboratories.
Effect on: enzyme activity
Action: inhibitor
PIK3CD: Phosphatidylinositol 4,5-bisphosphate 3-kinase catalytic subunit delta isoform (PIK3CD, Homo sapiens, UniProt O00329)
KIT: Mast/stem cell growth factor receptor Kit (KIT, Homo sapiens, UniProt P10721)

COc1ccc(-c2cc(=O)c3cccc(Nc4ncc5cc(C(=O)N(C)C)n(C6CCCC6)c5n4)c3o2)cc1 — IC50 (PIK3CD; radiometric): > 10000 nM
O=C1C(=Nc2ccc(Cl)cc2Br)c2ccccc2N1Cc1ccc([N+](=O)[O-])cc1 — IC50 (PIK3CD; ADP detection): 50.9 nM
O=C(NO)c1ccc(Cn2cnc3c(Nc4ccc(Cl)cc4)ncnc32)cc1 — IC50 (RAC-beta serine/threonine-protein kinase (AKT2, Homo sapiens, UniProt P31751); radiometric): > 20000 nM
CNC(=O)[C@H](Cc1c[nH]c2ccccc12)NC(=O)[C@@H](CC(=O)NO)CC(C)C — IC50 (Matrix metalloproteinase-14 (MMP14, Homo sapiens, UniProt P50281)): 1.37 nM
Cc1ccc(CN2C(=O)C(=Nc3c(C(C)C)cccc3C(C)C)c3ccccc32)cc1 — IC50 (PIK3CD; ADP detection): 233 nM
Cc1n[nH]c2ccc3nc(-c4ccc(C(=O)NCCN(C)C)cc4F)c4c(c3c12)CCCC4 — IC50 (KIT): 512 nM
O=C1Nc2ccc(I)cc2/C1=C/c1cc(Br)c(O)c(Br)c1 — IC50 (Casein kinase II subunit alpha (CSNK2A1, Homo sapiens, UniProt P68400)): 319 nM
Cc1n[nH]c2ccc3nc(-c4ccc(C(=O)NCCN(C)C)cc4)c4c(c3c12)CCCCC4 — IC50 (KIT): 328 nM
Cc1cccc(N=C2C(=O)Nc3ccccc32)c1 — IC50 (PIK3CD; ADP detection): 88.9 nM
CN(C)C(=O)c1cc2cnc(Nc3cc(C(F)(F)F)c(-c4cccc5c(=O)cc(N6CCOCC6)oc45)cn3)nc2n1C1CCCC1 — IC50 (PIK3CD; radiometric): 95 nM
CN(C)CCNC(=O)c1ccc(-c2nc3ccc4[nH]ncc4c3c3c2CCCCC3)cc1 — IC50 (KIT): 990 nM
CN(C)C(=O)c1cc2cnc(Nc3ccc(-c4ccc5c(=O)cc(N6CCOCC6)oc5c4)cc3)nc2n1C1CCCC1 — IC50 (PIK3CD; radiometric): 897 nM
O=C1Nc2ccccc2C1=Nc1cccc(Cl)c1 — IC50 (PIK3CD; ADP detection): 83.7 nM
CN(C)C(=O)c1cc2cnc(Nc3cc(C(=O)O)cc(-c4ccc5c(=O)cc(N6CCOCC6)oc5c4)c3)nc2n1C1CCCC1 — IC50 (PIK3CD; radiometric): 725 nM
O=C1C(=Nc2ccc(Cl)cc2)c2ccccc2N1Cc1ccc([N+](=O)[O-])cc1 — IC50 (PIK3CD; ADP detection): 30.5 nM
CN(C)CCNC(=O)c1ccc(-c2nc3ccc4[nH]ncc4c3c3c2CCCC3)c(F)c1 — IC50 (KIT): 887 nM
CN(C)C(=O)c1cc2cnc(Nc3ccc(-c4cccc5c(=O)cc(N6CCOCC6)oc45)c(F)c3)nc2n1C1CCCC1 — IC50 (PIK3CD; radiometric): 40.5 nM
COc1ccccc1N1CCN(C(=O)c2cccc(S(=O)(=O)n3cncn3)c2)CC1 — IC50 (Prostaglandin reductase 2 (Homo sapiens, UniProt Q8N8N7); lysate): 176 nM
CN1CCN(c2cc(=O)c3ccc(Nc4ncc5cc(C(=O)N(C)C)n(C6CCCC6)c5n4)cc3o2)CC1 — IC50 (PIK3CD; radiometric): > 10000 nM
C=CCN1C(=O)C(=Nc2cccc(C)c2)c2ccccc21 — IC50 (PIK3CD; ADP detection): 81.2 nM
